Assay outcomes as filed in PubChem BioAssay.
AHR act: activates the human aryl hydrocarbon receptor; AID 2796; activation, % at 5 µM; hit rate 2.5% among 320,000; AHR-responsive luciferase reporter cells, luminescence; in the data active means activation above about 47%
MC4R barr agon: agonists of human melanocortin 4 receptor (MC4R) beta-arrestin. P32245. U2OS MC4R beta-arrestin complementation, luminescence; percent of melanotan II response, DMSO zero. activation, % at 8.9 µM. hit rate 0.98% among 360,000. AID 540308;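 active means activation above a per-plate cutoff, the mean activation of sample wells on that plate plus 3 SD, cut at about 8% in these data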
Target sequence (P32245 whole entry, looked up): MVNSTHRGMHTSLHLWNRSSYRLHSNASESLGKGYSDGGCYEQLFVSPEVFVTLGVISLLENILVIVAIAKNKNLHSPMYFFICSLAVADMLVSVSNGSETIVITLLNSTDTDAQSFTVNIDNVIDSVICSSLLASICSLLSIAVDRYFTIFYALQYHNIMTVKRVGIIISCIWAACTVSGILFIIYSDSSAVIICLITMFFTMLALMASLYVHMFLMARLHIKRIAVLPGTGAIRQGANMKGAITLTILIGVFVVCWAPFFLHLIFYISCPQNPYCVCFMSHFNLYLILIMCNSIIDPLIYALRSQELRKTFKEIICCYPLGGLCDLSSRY
m5-HT2A agonist: activates the mouse 5-HT2A serotonin receptor; P35363; CHO-K1 mHTR2A beta-arrestin complementation, luminescence; percent of 30 µM serotonin response; activation, % at 7.6 µM; hit rate 0.66% among 360,000;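 active means activation above a run cutoff, the mean activation of all tested compounds plus 3 SD, cut at about 14% in these data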
GAA850 FXN act: frataxin GAA850 promoter activation. activation, % at 6 µM. HEK293 lucGAA850 FXN promoter luciferase reporter, 24 h; percent of 10 µM SAHA response. AID 540364. hit rate 0.56% among 360,000;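 active means activation above the average of all compounds screened plus 3 SD, cutoff fixed separately per campaign, cut at about 7.5% in these data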
MC4R antag cAMP: blocks human MC4R cAMP signaling; P32245; MC4R-expressing cells, MTII-stimulated cAMP, LANCE TR-FRET; inhibition, % at 6.5 µM; hit rate 0.48% among 360,000; AID 540295;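 active means inhibition above its plate's cutoff, the mean of tested wells on that plate plus 3 SD, cut at about 29% in these data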
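Assay system: U2OS-MC4R stable cell line; Also added: Melanotan II; Technique: Eu-cAMP/anti-cAMP TR-FRET, emission 671 nm; Times: 30-min compound, 1-h challenge, 1-h detection, room temperature.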
GAA30 FXN cntr: activates GAA30 frataxin promoter, counter-screen for GAA850 activators; activation, % at 6 µM; hit rate 66% among 1,900; AID 588350; HEK293 lucGAA30 FXN promoter luciferase, 24 h; DMSO = 0%, 5 µM ipriflavone = 100%; shares compounds with GAA850 FXN act;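 active means mean activation above the mean of solvent-only control wells plus 3 SD, cut at about 22% in these data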;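 further: counterscreen of GAA850 promoter hits where activity marks nonselective or luminescence artifacts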
GAA850 confirm: confirmation of GAA850 frataxin (FXN) promoter activators | shares compounds with GAA850 FXN act | HEK293 lucGAA850 FXN promoter luciferase reporter, 24 h; 100% = activation by SAHA | activation, % at 6 µM | hit rate 86% among 1,900;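 active means mean activation above a set limit taken from the primary screen, cut at about 8% in these data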
Hits are given with their value; . = inactive; / = no result given. In the library only some 4.7% were active in any assay of this set; here they are far more common.

SMILES	AHR act	MC4R barr agon	m5-HT2A agonist	GAA850 FXN act	MC4R antag cAMP	GAA30 FXN cntr	GAA850 confirm
COc1cc(/C=C(/C#N)c2nc3ccccc3[nH]2)ccc1OCC(=O)Nc1ccccc1C	.	.	.	.	.	/	/
CCOc1ccccc1CNC(=O)CCc1cn(CC)c2ccccc12	.	.	.	.	.	/	/
COc1ccccc1-n1nnnc1SCC(=O)NCC1CCCO1 (stereo not drawn)	.	.	.	.	.	/	/
CC[C@@]1(C(=O)OC)N[C@H](CN(C)C(=O)Nc2ccc(F)cc2)[C@@H]2C(=O)N(Cc3ccccc3)C(=O)[C@@H]21	.	.	.	9.6	.	38	18
CCOC(=O)c1c(C)nc2c3ccccc3ccn12	75	.	.	8.1	.	118	44
C=CCOc1ccc2nc(NC(=O)OC)[nH]c2c1	.	.	.	7.7	.	.	40.9
CNC(=O)C(=O)NCC(c1cccs1)S(=O)(=O)c1ccc(C)cc1 (stereo not drawn)	.	.	.	.	.	/	/
CC(=O)N1CN(S(=O)(=O)c2ccc(C)cc2)CC1C (stereo not drawn)	.	.	.	12.2	.	.	.
c1ccc2oc(-c3ccn[nH]3)cc2c1	.	.	.	8.0	.	121.8	38.4
CC1CCN(S(=O)(=O)c2ccc3c(c2)C(=NO)c2cc(S(=O)(=O)N4CCC(C)CC4)ccc2-3)CC1	.	34	.	11	.	.	30
Cc1ccc(-c2nc(CN3CCCCC3)cc(CN3CCCCC3)c2O)cc1	.	.	.	7.9	.	29.4	17.4
O=C(O)c1ccccc1N/N=C/c1cc(Br)cc(Br)c1O	49	.	.	9.3	.	135	42
O=C(Nc1ccc(C(=O)N2CCCC2)cc1)c1cc(F)c(F)cc1Cl	/	.	.	.	.	/	/
Cc1ccc(N(C)S(=O)(=O)c2cccc(C(=O)OCC(=O)N(C)Cc3ccccc3)c2)cc1	/	.	.	.	.	/	/
COc1ccc(-c2cn3ccccc3n2)cc1OC	61	.	.	7.9	.	146	44
O=C(c1cc(F)c(F)c(F)c1F)N1CCN(C(=O)C2CCCO2)CC1 (stereo not drawn)	.	.	.	.	.	/	/
COCCN=C1N[C@@H](c2cccc(C(F)(F)F)c2)C(C(=O)OC)=C(C)N1Cc1ccccc1	.	.	.	.	.	/	/
Cc1cc(NC(=O)c2cc(-c3ccc(O)cc3)on2)no1	.	.	.	.	.	/	/
COc1ccc(NC(=O)C(CC(C)C)NC(=O)C2CCCCC2)c(OC)c1 (stereo not drawn)	.	.	.	.	.	/	/
CCOc1ccccc1/C=N/Nc1ccccc1[N+](=O)[O-]	.	.	.	.	.	/	/
Cn1c(CN2CCN(C(=O)c3ccccc3)CC2)nc2cc([N+](=O)[O-])ccc21	.	.	.	.	.	/	/
CCOC(=O)Cc1csc(NC(=O)c2cccc([N+](=O)[O-])c2)n1	.	.	.	.	.	/	/
Cc1ccc(-n2c(C)c(C)c3c(NCCO)ncnc32)cc1	.	.	.	7.9	.	89	31
C=CCOc1cccn2c(N(C=O)Cc3ccc(OC)cc3)c(CC)nc12	/	.	.	.	.	/	/
CC1C/C(=N/NC(=O)c2ccc(CSc3nc4ccccc4[nH]3)cc2)CC(C)(C)C1 (stereo not drawn)	.	.	.	.	.	/	/
SMILES	AHR act	MC4R barr agon	m5-HT2A agonist	GAA850 FXN act	MC4R antag cAMP	GAA30 FXN cntr	GAA850 confirm
CCc1ccccc1NC(=S)N1CCCCCC1	/	.	.	.	.	/	/
O=C(COC(=O)c1cccc(S(=O)(=O)N2CCCCC2)c1)NCc1ccccc1	/	.	.	.	.	/	/
CCCCC(=O)NNC(=O)CC(=O)Nc1ccccc1C(=O)O	.	.	.	.	.	/	/
C/C(=N\NC(=O)COc1ccc(C(C)(C)C)cc1)c1ccc(-n2ccnc2)cc1	72.9	.	.	8.5	.	94.5	21.6
COC(=O)[C@@]1(C)[C@H]2C(=O)N(Cc3ccccc3)C(=O)[C@H]2[C@H]2CN=C(SCc3ccc(C#N)cc3)N21	/	.	.	13	.	22	12
COc1ccccc1NC(=O)N(Cc1ccccc1)c1ccccn1	.	.	.	9.7	.	38	20
O=c1oc2cc(O)ccc2s1	.	.	.	9.6	.	.	15.6
Cc1ccccc1CSc1nnc2ccc(-c3ccncc3)nn12	.	.	.	7.7	.	29.6	12.5
Cc1ccc(N=Nc2c(O)n(CN3CCOCC3)c3ccccc23)cc1	.	.	.	7.7	.	135.0	50.2
O=C(COC(=O)c1cc(=O)[nH]c2ccccc12)Nc1ccc(F)cc1	.	.	.	.	.	/	/
O=C(CSc1nc2ccccc2o1)N1N=C(c2cccs2)CC1c1ccc(F)cc1 (stereo not drawn)	.	.	.	.	.	/	/
Cn1nc(C(F)(F)F)cc1C(=O)Nc1ccc(-c2ccno2)cc1	.	.	.	.	.	/	/
C#CCOCCOCCOCCNc1nc(N2CCN(C(=O)CCCCCCCCCCNC(=O)[C@H](CO)n3cc(CCCSC)nn3)CC2)nc(N2CCN(C(=O)CCCCCCCCCCNC(=O)[C@H](CCCCN)n3cc(C[C@@H](C)CC)nn3)CC2)n1	.	/	/	/	/	/	/
COc1ccc(C2N(c3ccc(Cl)cc3)C(=O)C3CCCN32)cc1 (stereo not drawn)	.	.	.	13.1	.	.	.
O=C(CSc1nnc(Nc2ccccc2)s1)NCC1CCCO1 (stereo not drawn)	.	.	.	.	.	/	/
COc1ccc(NS(=O)(=O)c2ccc(N3CCOCC3)c(N)c2)cc1	.	.	.	.	.	/	/
COc1cccc(C(=O)Nc2nnc(-c3ccc(OC)cc3OC)s2)c1	.	.	.	.	.	/	/
Clc1ccc(/C=N/Nc2ccccn2)cc1	.	.	.	.	.	/	/
C/C=C/Cn1c(SCc2ccc(C)cc2)nc2c1c(=O)[nH]c(=O)n2C	.	.	.	8.7	.	23.4	21.1
CCc1cccc2c(SCC(=O)NCC3CCCO3)nc(-c3ccc(F)cc3)nc12 (stereo not drawn)	.	.	.	.	.	/	/
COc1ccc([C@@H]2[C@@H]3C(=O)N(C(C)(C)C)C(=O)[C@@H]3[C@]3(Cc4ccc(Cl)cc4)C(=O)N(c4cccc(F)c4)C(=O)N23)cc1	.	.	.	.	.	/	/
CCOC(=O)CSc1nc(N)c(C#N)c(-c2ccc(OCC)cc2)c1C#N	.	9.4	.	13	.	.	9.1
COc1ccc(Cn2nnc3c(=O)[nH]c(C(=O)NCCc4ccc(F)cc4)nc32)cc1OC	.	.	.	19.7	.	.	9.0
CC1CC(C)(C)Nc2ccc(N=O)cc21 (stereo not drawn)	/	.	.	12.5	.	58.3	67.4
CC(C)CN(C(=O)COC(=O)c1ccc2c(c1)OCO2)c1c(N)n(Cc2ccccc2)c(=O)[nH]c1=O	.	.	.	.	.	/	/
